Data published in paper PMC3972754 (European biophysics journal : EBJ, 2013).
Structures can show the parent of a compound that is named as a salt. Where two headings read alike, the source gives them in different places.

Columns and labels:
[1] = biological target: T1, cPAH (phenylalanine hydroxylase from Chromobacterium violaceum) (Chromobacterium violaceum, UniProt P30967, Y155A); test: biochemical
[2] = biological target: T2, cPAH (phenylalanine hydroxylase from Chromobacterium violaceum) (Chromobacterium violaceum, UniProt P30967, T254A); test: biochemical
[3] = biological target: T3, cPAH (phenylalanine hydroxylase from Chromobacterium violaceum) (Chromobacterium violaceum, UniProt P30967, F258A); test: biochemical
[4] = biological target: T4, cPAH (phenylalanine hydroxylase from Chromobacterium violaceum) (Chromobacterium violaceum, UniProt P30967); test: tyrosine formation at […] nm, initial rates; type: biochemical; conditions: 20 °C, 0.1 M Na-HEPES pH 7.4, O2 saturated, FeSO4, 350 µM DMPH4
T4 sequence (P30967 1-297): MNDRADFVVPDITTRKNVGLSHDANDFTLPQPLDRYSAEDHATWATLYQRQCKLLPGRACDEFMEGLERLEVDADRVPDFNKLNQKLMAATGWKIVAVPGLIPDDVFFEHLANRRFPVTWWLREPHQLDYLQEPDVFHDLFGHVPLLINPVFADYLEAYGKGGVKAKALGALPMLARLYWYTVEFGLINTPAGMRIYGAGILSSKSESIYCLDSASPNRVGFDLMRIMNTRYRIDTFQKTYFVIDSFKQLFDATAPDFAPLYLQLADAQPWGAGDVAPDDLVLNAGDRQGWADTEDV

[5] = biological target: T4, cPAH (phenylalanine hydroxylase from Chromobacterium violaceum); test: ITC, one-site model; type: binding
[6] = biological target: T5, cPAH (phenylalanine hydroxylase from Chromobacterium violaceum) (Chromobacterium violaceum, UniProt P30967, S203P); test: biochemical
[7] = biological target: T3, cPAH (phenylalanine hydroxylase from Chromobacterium violaceum); test: biochemical; remark: listed apart in the source
[8] = biological target: T5, cPAH (phenylalanine hydroxylase from Chromobacterium violaceum); test: biochemical; remark: listed apart in the source
[9] = biological target: T4, cPAH (phenylalanine hydroxylase from Chromobacterium violaceum); test: ITC; type: binding
Procedure, shortened: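 Untagged or GST-cleaved C. violaceum cPAH (WT or point mutants), dialysed overnight against 50 mM HEPES pH 7.4. Amino-acid ligand (1–10 mM) titrated into 50–100 µM protein over 18 × 2 µL injections. Buffer-only reference subtracted; one-site fit; duplicates. Anaerobic variant (argon, 25 °C): apo enzyme reconstituted with 0.5–1.0 mol ferrous ammonium sulfate per mol PAH, plus 200 µM pterin cofactor, equilibrated 15 min.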

[10] = biological target: T2, cPAH (phenylalanine hydroxylase from Chromobacterium violaceum); test: biochemical; remark: listed apart in the source
[11] = biological target: T1, cPAH (phenylalanine hydroxylase from Chromobacterium violaceum); test: biochemical; remark: listed apart in the source

SMILES	Kd [1] [µM]	Kd [2] [µM]	Kd [3] [µM]	Km [4] [µM]	Kd [5] [µM]	Kd [6] [µM]	Kd [7] [µM]	Kd [8] [µM]	Kd [9] [µM]	Kd [10] [µM]	Kd [11] [µM]
N[C@@H](Cc1ccccc1)C(=O)O [phenylalanine]	559 ± 30	376 ± 10	775 ± 44	244 ± 40.8	24 ± 1.1	7 ± 0.3					
C[C@H](O)[C@H](O)[C@H]1CNc2nc(N)[nH]c(=O)c2N1 [BH4, (6R)-5,6,7,8-tetrahydrobiopterin dihydrochloride]							29.3 ± 1.6	35.2 ± 3.3	23.5 ± 1.6	43.6 ± 4.2	16.2 ± 0.7
